Assay results from ChEMBL document CHEMBL1123614, “Effects of [(N-alkyl-1,3-dioxo-1H,3H-isoindolin-5-yl)oxy]alkanoic acids, [(N-alkyl-1-oxo-1H,3H-isoindolin-5-yl)oxy]butanoic acids, and related derivatives on chloride influx in primary astroglial cultures” (J Med Chem, 1987).

What was measured:
Assay type in all cases: functional, organism-based
Rattus norvegicus [1] = organism: Rattus norvegicus; experiment: Reduction of Astrocyte intracellular chloride concentration at 0.1 mM.
Summary of the method: (§1)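 Primary rat astrocyte cultures (1–4-day-old Sprague-Dawley pups, oligodendrocytes not removed, >90% astrocytes) grown 3–5 weeks in serum BME. Cells equilibrated 60 min at 37 °C in chloride-HCO3 Hepes medium. Cells washed with ice-cold 0.32 M sucrose. Counts, minus time-0 background, normalized to Lowry protein. Reported as % of vehicle control ± SD, n = 4.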

Rattus norvegicus [2] = organism: Rattus norvegicus; experiment: Reduction of Astrocyte intracellular chloride concentration at 0.05 mM.; summary of the method: as §1
Rattus norvegicus [3] = organism: Rattus norvegicus; experiment: Reduction of Astrocyte intracellular chloride concentration at 1 mM.; summary of the method: as §1
Rattus norvegicus [4] = organism: Rattus norvegicus; experiment: Reduction of Astrocyte intracellular chloride concentration at 0.01 mM.; summary of the method: as §1
Rattus norvegicus [5] = organism: Rattus norvegicus; experiment: Reduction of Astrocyte intracellular chloride concentration at 0.05 mM; No data.; summary of the method: as §1
[6] = 0.5 mM, in the assay text read “0.5 mM” for “0.05 mM”

Compound	Concentration (Rattus norvegicus [1])	Concentration (Rattus norvegicus [2]; 0.05 mM)	other results
O=C(O)CCCOc1ccc2c(c1)C(=O)NC2=O	93%	88%	–
NS(=O)(=O)c1cc(C(=O)O)c(NCc2ccco2)cc1Cl	79%	–	Concentration (Rattus norvegicus [3]): 21%
O=C(O)CCCOc1ccc2c(c1Cl)C(=O)N(C1CCCC1)C2=O	107%	–	–
CN1Cc2cc(OCCCC(=O)O)ccc2C1=O	84%	–	–
CN1C(=O)c2ccc(OCCCC(=O)O)cc2C1=O	90%	118%	–
CN1C(=O)c2cc(OCCCC(=O)O)c(Cl)c(Cl)c2C1=O	91%	–	–
CCN1Cc2cc(OCCCC(=O)O)ccc2C1=O	67%	–	Concentration (Rattus norvegicus [4]): 109%; Concentration (Rattus norvegicus [3]): 57%; Concentration (Rattus norvegicus [2]; [6]): 67%; Concentration (Rattus norvegicus [5]): 93%
O=C(O)CCCOc1ccc2c(c1)C(=O)N(CCCCO)C2=O	106%	101%	–
O=C(O)COc1ccc2c(c1)C(=O)N(C1CCCC1)C2=O	91%	92%	–
O=C(O)CCCOc1ccc(C(=O)NC2CCCC2)c(Cl)c1Cl	93%	78%	–
CCCN1C(=O)c2cc(OCCCC(=O)O)c(Cl)c(Cl)c2C1=O	74%	–	Concentration (Rattus norvegicus [2]; [6]): 89%
CCCCN1C(=O)c2cc(OCCCC(=O)O)c(Cl)c(Cl)c2C1=O	86%	–	Concentration (Rattus norvegicus [2]; [6]): 74%
CCCCN1Cc2cc(OCCCC(=O)O)ccc2C1=O	97%	76%	–
CN(C(=O)c1ccc(OCCCC(=O)O)c(Cl)c1Cl)C1CCCC1	79%	–	–
O=C(O)CCCOc1ccc2c(c1)C(=O)N(C1CCCCC1)C2=O	105%	–	–
CCCCCN1C(=O)c2ccc(OCCCC(=O)O)cc2C1=O	85%	77%	–
O=C(O)CCCOc1c(Cl)cc2c(c1Cl)C(=O)N(C1CCCC1)C2=O	94%	–	–

Compound	Concentration (Rattus norvegicus [1])	Concentration (Rattus norvegicus [2]; 0.05 mM)	other results
O=C(O)COc1ccc2c(c1)C(=O)N(C1CCCCC1)C2=O	94%	87%	–
O=C(O)CCCOc1cc2c(cc1Cl)C(=O)N(C1CCCC1)C2=O	111%	–	–
O=C(O)CCCOc1cc2c(cc1Cl)C(=O)N(C1CCCC1)C2	115%	–	–
CCCCN1C(=O)c2cc(Cl)c(OCCCC(=O)O)cc2C1=O	95%	–	Concentration (Rattus norvegicus [2]; [6]): 81%
CCN1C(=O)c2cc(OCCCC(=O)O)c(Cl)c(Cl)c2C1=O	103%	–	Concentration (Rattus norvegicus [2]; [6]): 83%
O=C(O)CCCOc1cc2c(c(Cl)c1Cl)C(=O)N(C1CCCC1)C2=O	97%	–	–
CCCN1Cc2cc(OCCCC(=O)O)ccc2C1=O	98%	76%	–
O=C(O)CCCOc1ccc2c(c1)C(=O)N(CCCO)C2=O	75%	83%	–
O=C(O)CCCOc1ccc(C(=O)NC2CCCC2)cc1Cl	83%	–	–
C=C(CC)C(=O)c1ccc(OCC(=O)O)c(Cl)c1Cl	78%	–	–
CCCCCCN1C(=O)c2ccc(OCCCC(=O)O)cc2C1=O	109%	–	Concentration (Rattus norvegicus [2]; [6]): 118%
CCN1C(=O)c2ccc(OCCCC(=O)O)cc2C1=O	104%	76%	–
CCCCN1C(=O)c2ccc(OCCCC(=O)O)cc2C1=O	88%	69%	–
CCCN1C(=O)c2ccc(OCC(=O)O)cc2C1=O	103%	110%	–
O=C(O)CCCOc1ccc2c(c1)C(=O)N(C1CCCC1)C2=O	101%	–	–
CCCN1C(=O)c2ccc(OCCCC(=O)O)cc2C1=O	67%	80%	–
O=C(O)CCCOc1ccc(C(=O)NC2CCCC2)cc1Br	74%	–	–
